Bioassay records from PubChem BioAssay.
Sampled rows, rich in hits. Any-hit rate of the full collection: about 3.1%.
CSN deneddyl inh – CSN deneddylation inhibition | Q92905 | Purified CSN, SCF-Nedd8-OG deneddylation, fluorescence polarization | inhibition, % at 12.5 µM | hit rate 0.38% among 360,000 | AID 651999;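 active means pattern-corrected inhibition above about 35%, with an unprinted fluorescence ratio check between 0.5 and 1.5, limit read from the data, passing the limit was not always enough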
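Test system: purified human Csn5 enzyme expressed in HEK293T cells. Amount: 0.24 nM enzyme. Reagent: SCFSkp2-Nedd8OG substrate at 10 nM final. Schedule: 90 min incubation of compound, enzyme and substrate at room temperature. Detection: fluorescence polarization. Read-out: % inhibition of substrate cleavage by Csn5.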
LEDGF integ inh – blocks HIV-1 LEDGF/p75-dependent DNA integration. hit rate 0.64% among 370,000. TR-FRET IN-LEDGF/p75 DNA integration, Eu/Cy5. inhibition, % at 3.7 µM;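 active means inhibition above the screen-wide mean plus 3 SD, cut at about 13% in these data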;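 further: signal is the Cy5 over europium emission ratio at 671 and 618 nm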
ATG4B inhibitor – ATG4B (human) cysteine protease inhibition; ATG4B cleavage of LC3-PLA2, NBD-HPC fluorescence, 1 h; hit rate 0.51% among 340,000; Q9Y4P1; inhibition, % at 8.33 µM; in the data active means inhibition above about 40%
rCAG binder – binds r(CAG) RNA repeats. r(CAG) RNA repeat, TO-PRO-1 dye displacement fluorescence. inhibition, % at 3 µM. hit rate 1.3% among 370,000;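 active means inhibition above the plate cutoff, the mean of all test compounds on that plate plus 3 SD, cut at about 35% in these data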;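 further: higher means more dye released from RNA so lower well fluorescence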
UHRF1 binding – human UHRF1 methylated DNA binding inhibitors. Q96T88. UHRF1 binding to methylated oligo, TR-FRET. inhibition, % at 4.4 µM. hit rate 0.75% among 370,000; in the data active means inhibition above about 21%;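 further: UHRF1 SRA domain binding a hemimethylated CpG hairpin DNA probe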
MBD2 inh – MBD2-methylated oligo binding inhibition. Q9UBB5. TR-FRET, MBD2 binding to methylated oligonucleotide. inhibition, % at 4.4 µM. hit rate 0.31% among 370,000; in the data active means inhibition above about 13%
Numbers stand for hits; - = inactive; . = no result shown; ! = a repeat was not active.

SMILES | CSN deneddyl inh | LEDGF integ inh | ATG4B inhibitor | rCAG binder | UHRF1 binding | MBD2 inh
O=C(O)[C@H](Cc1ccccc1)N1Cc2ccccc2C1=O | - | - | - | - | - | -
CC(C)(C)CSc1nnc(-c2cccnc2)n1Cc1ccccc1 | . | - | . | - | - | -
Cc1ccc(O)c(CNc2cccc3cccnc23)c1 | - | - | - | - | - | -
O=C(CN1C(=O)/C(=C\c2ccco2)SC1=S)Nc1ccc(O)cc1C(=O)O | 70 | 63 | - | 88 | 87 | 27
CCCCOc1ccc(S(=O)(=O)n2c(C)nc3ccccc32)cc1 | - | - | - | - | 43 | -
CC1(C(=O)NCc2ccccc2)Cc2c(-c3ccccc3)ccnc2O1 (stereo unspecified) | - | - | . | - | 66.1 | -
N#Cc1sc2nc(-c3ccccc3)cc(-c3ccco3)c2c1N | 40 | - | - | - | - | -
CCCCCCCCNS(=O)(=O)CCNCc1ccccc1 | - | - | . | - | 22.5 | -
Cc1cccc(NC(=O)CN2C(=O)N/C(=C/c3ccc(C)o3)C2=O)c1 | - | - | - | - | 88 | -
CCOC(=O)C1CCN(c2nc(N)c3c(N)nc(SCC(=O)O)cc3c2C#N)CC1 | - | - | - | 35 | - | -
COC(=O)Cc1c(O)ccn(CCc2c[nH]c3ccccc23)c1=O | 74 | - | - | - | - | -
N#Cc1ccc(/C=C2\CC3(OC(=O)c4ccc(F)cc4)CCCN2C3)cc1 (stereo unspecified) | . | - | . | - | - | -
Cc1ccc2nc(N3C(=O)C(O)=C(C(=O)c4ccc(C)o4)C3c3ccc(O)cc3)sc2c1 (stereo unspecified) | - | - | - | 69 | - | -
Cc1cccc2sc(N(CCCN(C)C)C(=O)c3ccc(C(=O)c4ccccc4)cc3)nc12 | - | - | - | - | 34! | -
CC(C)N(Cc1ccccc1)C(=O)/C=C/c1ccccc1[N+](=O)[O-] | - | - | - | - | 28 | -
CC(C)(C)C(=O)OC12CCCN(C1)/C(=C/c1ccncc1)C2 (stereo unspecified) | . | - | . | - | - | -
O=C(CN1CCN(c2nc(-c3ccccc3)cs2)CC1)Nc1ccc(Cl)cc1 | . | - | . | - | - | -
Cc1nc(N(C)C)c2sc(=S)n(C)c2n1 | - | - | - | - | 27 | -
C=CCN(CC#Cc1ccc(OC)cc1)CC=C | . | - | . | - | - | -
O=C1C(=O)N(c2nccs2)C(c2ccccc2F)/C1=C(\O)c1ccc2c(c1)OCCO2 (stereo unspecified) | - | - | - | - | 23 | -
CCO/C(C)=N/Oc1cccc(N(C)C)c1 | - | - | . | - | 28.6 | -
CCOc1ccc(-c2cc(C(=O)OC)c3n(c2=O)CCC3)cc1 | . | - | . | - | - | -
CC1CC(C)(C)CC2(C1)NC(=O)N(CC(=O)Nc1ccc3[nH]c(=O)[nH]c3c1)C2=O (stereo unspecified) | 73 | - | - | - | - | -
O=C(NCc1cc(Cl)cc(Cl)c1)c1ccc2nc(COCCO)[nH]c2c1 | - | - | . | - | 21 | -
COc1ccc([C@@H]2CC=C(C(=O)O)[C@H](c3ccccc3)N2S(=O)(=O)c2ccccc2C)cc1 | - | - | - | 35.8 | - | -
SMILES | CSN deneddyl inh | LEDGF integ inh | ATG4B inhibitor | rCAG binder | UHRF1 binding | MBD2 inh
COc1ccc(NC(=O)CN(c2ccc(C)cc2)S(C)(=O)=O)c(OC)c1 | - | - | - | - | 40 | -
C#CC1(O)C2C=C(OC)C(=O)C1C(c1ccccc1)C2C (stereo unspecified) | . | - | . | - | - | -
O=C(CCCN1C(=O)/C(=C\c2ccco2)SC1=S)Nc1ccc2ccccc2c1 | - | - | - | - | - | -
CC(C1SC(=S)NC1=O)C1SC(=S)NC1=O (stereo unspecified) | 38.2 | - | . | - | - | -
COc1ccc(NC(=O)c2cccnc2)cc1 | - | - | - | - | - | -
O=S(=O)(Nc1nc2ccccc2nc1NCC1CCCO1)c1ccccc1 (stereo unspecified) | - | - | - | - | - | -
CCOC(=O)c1c(C)[nH]c(C)c1C(=O)CSc1nc2ccccc2c(=O)n1-c1ccc(F)cc1 | - | - | - | - | - | -
C#CCNC(=O)C[C@H]1C[C@@]2(C(=O)OC)C(=C[C@H](COCc3ccccc3)O[C@@H]2C)N(Cc2ccccc2)C1=O | . | - | . | - | - | -
CCN(Cc1cn(Cc2ccccc2)nn1)S(=O)(=O)c1ccc(F)cc1Br | . | - | . | - | - | -
Cc1cccn2cc(-c3ccc4c(c3)NC(=O)CO4)nc12 | - | - | - | - | - | -
COc1cccc(/C=C2/NC(=O)N(CC(=O)Nc3ccc(C)cc3)C2=O)c1OCc1cccc(C(=O)O)c1 | 37 | - | - | - | - | -
CCCCN(C)CCCNC(=O)Cn1cc2c(n1)-c1c(oc(C(=O)N3CCCC3)c1C)CC2 | - | - | . | - | 53 | -
O=C(CN1C(=O)CC(c2ccccc2)S(=O)(=O)c2ccccc21)N1CCCCC1 (stereo unspecified) | - | - | - | - | 24 | -
CCOC(=O)[C@]12CCCC=C1N(Cc1ccc(OC)cc1)C(=O)[C@@H]2CC(=O)NCc1cccc(C(F)(F)F)c1 | . | - | . | - | - | -
C[C@H]1CCCN1c1cccc2c1S(=O)(=O)N(C1CC1)CCCO2 | . | - | . | - | - | -
CCOC(=O)[C@@]12CCC3=C1N(CCC3)C(=O)[C@H](CC(=O)NCc1cccc3ccccc13)C2 | . | - | . | - | - | -
Cc1cc2c(cc1C)C(=O)CCC2 | - | - | . | - | 23.9 | -
FC(F)(F)c1cc(Cl)c2nc(-c3ccccc3)c(Cc3ccsc3)n2c1 | - | - | . | - | - | -
CCn1c(=O)n(CC(=O)N2CCN(C(C)=O)CC2)c(=O)c2ccccc21 | . | - | . | - | - | -
Cc1ccc(C(=O)c2nc(C(=O)NCCO)nc3ccccc23)cc1 | - | - | - | - | - | -
O=C(Nc1nnc(-c2cccnc2)s1)c1cnc2ccccc2c1 | . | - | . | - | - | -
O=C(CCc1ccccc1)N[C@H]1[C@H](OC(=O)c2cnccn2)CCC[C@@]12C(=O)N(Cc1ccccc1)c1ccccc12 | . | - | . | - | - | -
COCCNC(=O)CN(C(=O)Cn1nnc2ccccc21)c1ccccc1C | - | - | - | - | - | -
O=C(Nc1ccccc1C(=O)O)c1ccccc1 | - | - | - | - | - | -
N#Cc1c(NC(=O)c2ccccc2Cl)n(Cc2ccccc2)c2nc3ccccc3nc12 | 74 | 16 | 52 | 90 | - | -
CC(C)(C)NC(=O)C1(C)CCC(=O)N1C1CCN(Cc2ccccc2)CC1 (stereo unspecified) | 86 | - | . | - | - | -
CCOc1ccc(CNCCc2ccc(S(N)(=O)=O)cc2)cc1 | - | - | - | - | - | -
COc1cccc(CNC(=O)CCCN2C(=O)COc3ccc(C)cc32)c1OC | . | - | . | - | - | -
Nc1c(C(=O)Nc2ccccc2F)sc2nc(-c3cccnc3)ccc12 | - | - | - | - | - | -
